Active and inactive are the calls of the source. The rule behind the calls is not given here.
Tests used:
HOP-92 = experiment: Growth inhibition of human HOP92 cells after 24 hrs by SRB assay; assay type: functional; details: HOP-92, 24 h
Mus musculus [1] = experiment: Acute toxicity in C57BL/6 mouse assessed as lethargic movement at 20 mg/kg, ip administered as 20% 2HPbetaCD formulation on day 1 followed by redosing with 15 mg/kg, ip on day 14 measured on day 15 post first dose; assay type: organism-based; details: in vivo
Outline: (§1)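 Female/male not stated; C57BL/6 mice received 20 mg/kg IP on day zero in 100 μL of 20% (w/v) 2-HPβCD, then a second 15 mg/kg IP dose on day fourteen. Vehicle controls got 100 μL of 20% 2-HPβCD IP on days 0, 7, 14, 21, 25 and 29. Body weight and behaviour were monitored throughout, with survival plotted Kaplan-Meier.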

HOP-62 [2] = experiment: Growth inhibition of human HOP62 cells assessed as cell growth at 10 uM after 24 hrs by SRB assay relative to control; assay type: functional; details: HOP-62, 24 h, read-out: Activity
Outline: (§2)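 NCI DTP one-dose screen: cells plated at density set by doubling rate, incubated overnight, then exposed to compound at 10 μM for 24 hours. Growth percentage from protein density at end versus start of experiment, relative to initial cell number.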

NCI-H460 [3] = experiment: Antiproliferative activity against human NCI-H460 cells using 10% 2-HPbetaCD compound formulation after 72 hrs by MTT assay; assay type: functional, cell-based; details: NCI-H460, 72 h
Outline: (§3)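 MTT anti-proliferation on NSCLC lines. Compounds dissolved in DMSO, diluted with water to 1% DMSO, then into growth medium (max 0.032% DMSO on cells); or dissolved in 10% (w/v) 2-HPβCD in water, then diluted (max 0.008% w/w 2-HPβCD in wells; vehicle controls at 0.008%). IC50 = concentration giving 50% loss of viability versus control cells. Cisplatin dissolved in water with stirring.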

EKVX = experiment: Growth inhibition of human EKVX cells assessed as cell growth at 10 uM after 24 hrs by SRB assay relative to control; assay type: functional; details: read-out: Activity; outline: as §2
HOP-62 [4] = experiment: Growth inhibition of human HOP62 cells after 24 hrs by SRB assay; assay type: functional; details: HOP-62, 24 h
NCI-H460 [5] = experiment: Growth inhibition of human NCI-H460 cells assessed as cell growth at 10 uM after 24 hrs by SRB assay relative to control; assay type: functional; details: NCI-H460, 24 h, read-out: Activity; outline: as §2
Bos taurus = species: Bos taurus; experiment: Inhibition of ethidium bromide binding to calf thymus DNA assessed as at 13.3 uM using 10% 2HPbetaCD/water compound formulation by spectrofluorometric method
NCI-H23 = experiment: Growth inhibition of human NCI-H23 cells after 24 hrs by SRB assay; assay type: functional; details: NCI-H23, 24 h
A549 = experiment: Antiproliferative activity against human A549 cells using 10% 2-HPbetaCD compound formulation after 72 hrs by MTT assay; assay type: functional, cell-based; details: A549, 72 h; outline: as §3
HCC827 = experiment: Antiproliferative activity against human HCC827 cells using 10% 2-HPbetaCD compound formulation after 72 hrs by MTT assay; assay type: functional, cell-based; details: HCC827, 72 h; outline: as §3
[6] = Solubility of the compound in 1% DMSO/water solution; assay type: physicochemical; details: buffer
NCI-H460 [7] = experiment: Induction of apoptosis in human NCI-H460 cells at 40 uM up to 1 hr using 1% DMSO/water compound formulation by Annexin V-FITC/propidium iodide staining based fluorescence microscopic method; assay type: functional, cell-based
NCI-H1975 = experiment: Potency index, ratio of compound cisplatin IC50 to compound IC50 for human NCI-H1975 cells using 10% 2-HPbetaCD compound formulation; assay type: functional
Mus musculus [8] = experiment: Acute toxicity in C57BL/6 mouse assessed as weight regain at 20 mg/kg, ip administered as 20% 2HPbetaCD formulation measured on day 4 to 14 post dose; assay type: organism-based; details: in vivo; outline: as §1
NCI-H226 = experiment: Growth inhibition of human NCI-H226 cells assessed as cell growth at 10 uM after 24 hrs by SRB assay relative to control; assay type: functional; details: NCI-H226, 24 h, read-out: Activity; outline: as §2
NCI-H460 [9] = experiment: Induction of apoptosis in human NCI-H460 cells assessed as morphological changes at 40 uM up to 3 hrs by Annexin V-FITC/propidium iodide staining based fluorescence microscopic method; assay type: functional, cell-based
[10] = read-out: LC50 (the source's name)

CCc1n(Cc2ccc3ccccc3c2)cc[n+]1Cc1ccc2ccccc2c1.[Br-]
GI50 (HOP-92): 338 nM
TGI (HOP-92): 1770 nM
CC50 (HOP-92; [10]): 1770 nM
Activity (Mus musculus [1]): Toxic
growth at 10 µM (HOP-62 [2]): 11.9%
IC50 (NCI-H460 [3]): 990 nM
growth at 10 µM (EKVX): 11.9%
GI50 (HOP-62 [4]): 1420 nM
LC50 (HOP-62 [4]): 9360 nM
TGI (HOP-62 [4]): 3650 nM
growth at 10 µM (NCI-H460 [5]): 5.54%
inhibition (Bos taurus): inactive
GI50 (NCI-H23): 396 nM
TGI (NCI-H23): 2020 nM
CC50 (NCI-H23; [10]): 2020 nM
IC50 (A549): 2340 nM
IC50 (HCC827): 970 nM
solubility [6]: Soluble
Activity (NCI-H460 [7]): Active
Ratio IC50 (NCI-H1975): 17
Activity (Mus musculus [8]): Toxic
growth at 10 µM (NCI-H226): 6.75%
Activity (NCI-H460 [9]): inactive

From ChEMBL document CHEMBL4002637, “Synthesis, characterization, in vitro SAR and in vivo evaluation of N,N'bisnaphthylmethyl 2-alkyl substituted imidazolium salts against NSCLC” (Bioorg Med Chem Lett, 2017)
